Columns and labels:
5637 [1] = experiment: Antiproliferative activity against human 5637 cells after 96 hrs by crystal violet assay; assay type: functional, cell-based; details: Homo sapiens, 5637, 96 h
Procedure, shortened: (§1)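 Adherent lines from DSMZ grown in RPMI 1640 with 10% FCS plus penicillin G/streptomycin. Seeded at 1000 cells/well 24 h before dosing, with an untreated plate fixed at dosing as the time-zero reference. Compounds came from DMSO series, five concentrations at 0.1% final DMSO, eight wells each. Exposure was continuous for 96 h. Cells were glutaraldehyde-fixed, stained with 0.02% crystal violet, dye eluted in 70% ethanol, OD 570 nm. Results are corrected T/C% against time-zero.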

A-427 = experiment: Antiproliferative activity against human A427 cells after 96 hrs by crystal violet assay; assay type: functional, cell-based; details: A-427, 96 h; procedure, shortened: as §1
[2] = Antiproliferative activity against human KYSE70 cells after 96 hrs by crystal violet assay; assay type: functional, cell-based; details: KYSE-70, 96 h; procedure, shortened: as §1
MCF7 = experiment: Antiproliferative activity against human MCF7 cells after 96 hrs by crystal violet assay; assay type: functional, cell-based; details: MCF7, 96 h; procedure, shortened: as §1
5637 [3] = experiment: Growth inhibition of human 5637 cells at 12.5 uM after 96 hrs by crystal violet assay; assay type: functional; details: Homo sapiens, 5637, 96 h; procedure, shortened: as §1
[4] = Growth inhibition of human KYSE70 cells at 12.5 uM after 96 hrs by crystal violet assay; assay type: functional; details: KYSE-70, 96 h; procedure, shortened: as §1

COc1cc([C@@H]2c3cc4c(cc3[C@@H](O[C@@H]3O[C@@H]5CO[C@@H](C)O[C@H]5[C@H](O)[C@H]3O)[C@H]3COC(=O)[C@H]23)OCO4)cc(OC)c1O [ETOPOSIDE]
IC50 5637 [1]: 0.54 µM
IC50 (A-427): 0.13 µM
IC50 [2]: 0.94 µM
IC50 (MCF7): 0.5 µM

C[C@@H]1O[C@H](N2C(=O)/C(=C3\Nc4ccccc4\C3=N/O)c3ccccc32)[C@H](O)[C@H](O)[C@H]1O
IC50 5637 [1]: 15.5 µM
IC50 [2]: 15.4 µM
IC50 (MCF7): 17 µM

O=C1/C(=C2/C(=O)N([C@@H]3O[C@H](CO)[C@@H](O)[C@H](O)[C@H]3O)c3ccccc32)Nc2ccccc21
IC50 5637 [1]: 14.4 µM
IC50 (A-427): 11.8 µM
IC50 [2]: 28.9 µM
IC50 (MCF7): 15.7 µM

Cc1cc(C)c2c(c1)N([C@H]1O[C@@H](C)[C@H](O)[C@@H](O)[C@H]1O)C(=O)/C2=C1\Nc2ccccc2C1=O
IC50 5637 [1]: > 12.5 µM
IC50 [2]: > 12.5 µM
IC50 (MCF7): 6.16 µM
inhibition at 12.5 µM 5637 [3]: < 20%
inhibition at 12.5 µM [4]: < 20%

O=C1/C(=C2/C(=O)N([C@@H]3O[C@H](CO)[C@H](O)[C@H](O)[C@H]3O)c3ccccc32)Nc2ccccc21
IC50 5637 [1]: 24.9 µM
IC50 (A-427): 13.2 µM
IC50 [2]: 41.5 µM
IC50 (MCF7): 25.8 µM

C[C@@H]1O[C@H](N2C(=O)/C(=C3\Nc4ccc(Cl)cc4C3=O)c3ccccc32)[C@H](O)[C@H](O)[C@H]1O
IC50 5637 [1]: 8.23 µM
IC50 [2]: 5.94 µM
IC50 (MCF7): 7.98 µM

Nc1ncn([C@@H]2O[C@H](CO)[C@@H](O)[C@H]2O)c(=O)n1 [AZACITIDINE]
IC50 5637 [1]: 1.73 µM
IC50 (A-427): 0.63 µM
IC50 [2]: 1.59 µM
IC50 (MCF7): 6.78 µM

O=C1/C(=C2/C(=O)N([C@@H]3O[C@H](CO)[C@@H](O)[C@H](O)[C@@H]3O)c3ccccc32)Nc2ccccc21
IC50 5637 [1]: 10.6 µM
IC50 (A-427): 5.55 µM
IC50 [2]: 11.8 µM
IC50 (MCF7): 4.22 µM

C[C@@H]1O[C@H](N2C(=O)/C(=C3\Nc4ccccc4C3=O)c3ccccc32)[C@H](O)[C@H](O)[C@H]1O
IC50 5637 [1]: > 12.5 µM
IC50 (A-427): > 12.5 µM
IC50 [2]: > 12.5 µM
IC50 (MCF7): 0.76 µM

C[C@@H]1O[C@@H](N2C(=O)/C(=C3\Nc4ccc(Cl)cc4C3=O)c3ccccc32)[C@H](O)[C@H](O)[C@H]1O
IC50 5637 [1]: 12.9 µM
IC50 [2]: 15.3 µM
IC50 (MCF7): 6.96 µM

O=C(O)CCCc1ccc(N(CCCl)CCCl)cc1 [CHLORAMBUCIL]
IC50 5637 [1]: 6.55 µM
IC50 (A-427): 9.5 µM
IC50 [2]: 38.4 µM
IC50 (MCF7): 18.4 µM

C[C@@H]1O[C@@H](N2C(=O)/C(=C3\Nc4ccccc4C3=O)c3ccccc32)[C@H](O)[C@H](O)[C@H]1O
IC50 5637 [1]: > 25 µM
IC50 (A-427): > 25 µM
IC50 [2]: > 25 µM
IC50 (MCF7): 0.67 µM
inhibition at 12.5 µM 5637 [3]: < 20%
inhibition at 12.5 µM [4]: < 20%

Source: ChEMBL document CHEMBL1150294, “Synthesis of indirubin-N'-glycosides and their anti-proliferative activity against human cancer cell lines” (Bioorg Med Chem, 2008)
